Measured values from ChEMBL document CHEMBL3244365, “Synthesis of potential hypolipidemic agents. Reaction of substituted phenyl 2,3-epoxypropyl ethers with adenine, uracil, and thymine” (J Med Chem, 1978).
Activity calls are given as the source filed them. The rule behind the calls is not given here.

Legend:
Rattus norvegicus [1] = test: Hypolipidemic activity in Sprague-Dawley rat assessed as decrease in serum cholesterol at 10 mg/kg/day, po after 22 to 24 hrs by Liebermann-Burchard reaction (reference value: 100 +/- 8%); assay type: functional
Method in brief: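 Male Sprague-Dawley rats were kept on rodent chow with water ad libitum. Compounds were suspended and homogenized in 1% CMC-water and given by oral intubation once daily at 11:00 a.m., with doses based on weekly body weights. Tail-vein blood was taken 22-24 h after dosing into nonheparinized microcapillary tubes and centrifuged 3 min. Serum cholesterol (mg %) was measured on duplicate 30-μl non-hemolyzed samples by a modified Liebermann-Burchard reaction.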

Liver microsome = test: Hypolipidemic activity in rat liver microsomes assessed as inhibition of incorporation of [1,3-14C]glycerol 3-phosphate ino neutral lipid at 0.5 to 5 mM; assay type: functional
Method in brief: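 Rat liver microsomes were incubated with sn-[1,3-14C]glycerol 3-phosphate in the presence of ATP, palmitate, CoA and Mg2+. Label incorporated into neutral lipid (diglyceride + triglyceride) was measured, and phosphatidic acid accumulation was also followed.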

Rattus norvegicus [2] = species: Rattus norvegicus; test: Inhibition of rat phosphatidate phosphohydrolase in liver microsomes assessed as reduction in enzyme activity at 2 mmol
Rattus norvegicus [3] = test: Hypolipidemic activity in Sprague-Dawley rat assessed as decrease in serum triglyceride at 10 mg/kg, po qd for 1 week (reference value: 100 +/- 5.3%); assay type: functional; conditions: 168 h
Rattus norvegicus [4] = test: Hypolipidemic activity in Sprague-Dawley rat assessed as decrease in serum triglyceride at 50 mg/kg, po qd for 1 week (reference value: 100 +/- 5.3%); assay type: functional; conditions: 168 h
Rattus norvegicus [5] = test: Hypolipidemic activity in Sprague-Dawley rat assessed as decrease in serum triglyceride at 100 mg/kg, po qd for 1 week (reference value: 100 +/- 5.3%); assay type: functional; conditions: 168 h
Rattus norvegicus [6] = test: Hypolipidemic activity in Sprague-Dawley rat assessed as decrease in liver triglyceride at 10 mg/kg, po qd for 1 week (reference value: 100 +/- 8.4%); assay type: functional; conditions: 168 h
Rattus norvegicus [7] = test: Toxicity in Sprague-Dawley rat assessed as change in body weight at 10 to 100 mg/kg, po; assay type: organism-based; set-up: dose 10-100 mg/kg, route oral; conditions: in vivo
Method in brief: (§1)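 Male Sprague-Dawley rats received 10-100 mg/kg orally once daily for 7 days as a 1% CMC-water suspension. Body weight gain, food intake and deaths were monitored.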

Rattus norvegicus [8] = test: Toxicity in Sprague-Dawley rat assessed as change in food intake at 10 to 100 mg/kg, po; assay type: organism-based; set-up: dose 10-100 mg/kg, route oral; conditions: in vivo; method in brief: as §1
Rattus norvegicus [9] = test: Hypolipidemic activity in Sprague-Dawley rat assessed as liver triglyceride level at 100 mg/kg, po qd for 1 week (reference value: 100 +/- 8.4%); conditions: 168 h
Rattus norvegicus [10] = test: Hypolipidemic activity in Sprague-Dawley rat assessed as change in liver triglyceride at 50 mg/kg, po qd for 1 week (reference value: 100 +/- 8.4%); conditions: 168 h
Rattus norvegicus [11] = test: Hypolipidemic activity in Sprague-Dawley rat assessed as incorporation of [1,3-14C]glycerol in liver phospholipid at 10 mg/kg, po qd for 1 week (reference value: 100 +/- 8.3%); conditions: 168 h
Rattus norvegicus [12] = test: Hypolipidemic activity in Sprague-Dawley rat assessed as incorporation of [1,3-14C]glycerol in liver phospholipid at 100 mg/kg, po qd for 1 week (reference value: 100 +/- 8.3%); conditions: 168 h
Rattus norvegicus [13] = test: Hypolipidemic activity in Sprague-Dawley rat assessed as inhibition of incorporation of [1,3-14C]glycerol in liver triglyceride at 10 mg/kg, po qd for 1 week (reference value: 100 +/- 8.4%); values are per cent of control; conditions: 168 h
Rattus norvegicus [14] = test: Hypolipidemic activity in Sprague-Dawley rat assessed as inhibition of incorporation of [1,3-14C]glycerol in liver triglyceride at 50 mg/kg, po qd for 1 week (reference value: 100 +/- 8.4%); values are per cent of control; conditions: 168 h
Rattus norvegicus [15] = test: Hypolipidemic activity in Sprague-Dawley rat assessed as inhibition of incorporation of [1,3-14C]glycerol in liver phospholipid at 50 mg/kg, po qd for 1 week (reference value: 100 +/- 8.3%); values are per cent of control; conditions: 168 h
Rattus norvegicus [16] = test: Hypolipidemic activity in Sprague-Dawley rat assessed as inhibition of incorporation of [1,3-14C]glycerol in liver triglyceride at 100 mg/kg, po qd for 1 week (reference value: 100 +/- 8.4%); values are per cent of control; conditions: 168 h

COc1ccc(OCC(O)Cn2cnc3c(N)ncnc32)cc1 (stereo unspecified)
level, % of control at 10 mg/kg/day (Rattus norvegicus [1]): 93%

Cc1ccc(OCC(O)Cn2cc(C)c(=O)[nH]c2=O)cc1 (stereo unspecified)
level, % of control at 10 mg/kg/day (Rattus norvegicus [1]): 99%

Cc1ccc(OCC(O)Cn2ccc(=O)[nH]c2=O)cc1 (stereo unspecified)
level, % of control at 10 mg/kg/day (Rattus norvegicus [1]): 89%

Nc1ncnc2c1ncn2CC(O)CSc1ccc(Cl)cc1 (stereo unspecified)
level, % of control at 10 mg/kg/day (Rattus norvegicus [1]): 79%

COc1ccc(OCC(O)Cn2ccc(=O)[nH]c2=O)cc1 (stereo unspecified)
level, % of control at 10 mg/kg/day (Rattus norvegicus [1]): 93%

Nc1ncnc2c1ncn2CC(O)COc1ccc(C(=O)c2ccccc2)cc1 (stereo unspecified)
level, % of control at 10 mg/kg/day (Rattus norvegicus [1]): 118%

Nc1ncnc2c1ncn2CC(O)COc1ccc(F)cc1 (stereo unspecified)
level, % of control at 10 mg/kg/day (Rattus norvegicus [1]): 86%

Cc1cn(CC(O)COc2ccc(Cl)cc2)c(=O)[nH]c1=O (stereo unspecified)
level, % of control at 10 mg/kg/day (Rattus norvegicus [1]): 96%

CC(=O)c1ccc(OCC(O)Cn2cnc3c(N)ncnc32)cc1 (stereo unspecified)
level, % of control at 10 mg/kg/day (Rattus norvegicus [1]): 99%

O=c1ccn(CC(O)COc2ccc(Cl)cc2)c(=O)[nH]1 (stereo unspecified)
level, % of control at 10 mg/kg/day (Rattus norvegicus [1]): 102%

Nc1ncnc2c1ncn2CC(O)COc1ccccc1Cl (stereo unspecified)
level, % of control at 10 mg/kg/day (Rattus norvegicus [1]): 93%

Nc1ncnc2c1ncn2CC(O)COc1ccc(Cl)cc1 (stereo unspecified)
level, % of control at 10 mg/kg/day (Rattus norvegicus [1]): 93% | inhibition (Liver microsome): Active | inhibition (Rattus norvegicus [2]): 50% | level, % of control at 10 mg/kg (Rattus norvegicus [3]): 73% | level, % of control at 50 mg/kg (Rattus norvegicus [4]): 38.5% | level, % of control at 100 mg/kg (Rattus norvegicus [5]): 40.3% | level, % of control at 10 mg/kg (Rattus norvegicus [6]): 57.6% | Activity (Rattus norvegicus [7]): Non-toxic | Activity (Rattus norvegicus [8]): Non-toxic | level, % of control at 100 mg/kg (Rattus norvegicus [9]): 345% | level, % of control at 50 mg/kg (Rattus norvegicus [10]): 252% | level, % of control at 10 mg/kg (Rattus norvegicus [11]): 74.9% | level, % of control at 100 mg/kg (Rattus norvegicus [12]): 36.7% | level, % of control at 10 mg/kg (Rattus norvegicus [13]): 36.7% | level, % of control at 50 mg/kg (Rattus norvegicus [14]): 29% | level, % of control at 50 mg/kg (Rattus norvegicus [15]): 33.5% | level, % of control at 100 mg/kg (Rattus norvegicus [16]): 31.8%

CC(C)(C)c1ccc(OCC(O)Cn2cnc3c(N)ncnc32)cc1 (stereo unspecified)
level, % of control at 10 mg/kg/day (Rattus norvegicus [1]): 110%

Nc1ncnc2c1ncn2CC(O)COc1cccc(Cl)c1 (stereo unspecified)
level, % of control at 10 mg/kg/day (Rattus norvegicus [1]): 97%

Nc1ncnc2c1ncn2CC(O)COc1ccc(Br)cc1 (stereo unspecified)
level, % of control at 10 mg/kg/day (Rattus norvegicus [1]): 96%
